# According to paper PMC3758425 (Biochemistry, 2013):
# Entries after “also recorded” stand apart in the source; their conditions may differ.
# What was measured:
# [1] = target: holo-CaM (Ca-bound human calmodulin) (Homo sapiens, UniProt P0DP23); assay: NMR titration; details: compared with literature membrane binding, [55], [56]
# Summary of the method: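 Human CaM was expressed in E. coli and purified, ¹⁵N-labelled, holo form, held constant at 100 μM. It was titrated with N-acetylated α-syn, as the 1–19 peptide or the full-length protein, in 50 mM MES, 100 mM NaCl, 3 mM CaCl₂, pH 6.4, 5% D₂O. Amide shifts were read by ¹⁵N HSQC at 800 MHz, 310 K. Ten amides were scaled to one reference residue and fitted globally to a two-state 1:1 model.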
# CaM = details: non-acetylated α-syn, cited from earlier work
# [2] = non-acetylated form; ref [28]; cited from earlier work
# apo-CaM = details: non-acetylated α-syn; ref [28], [29]; cited from earlier work
# [3] = ref [36]; cited from earlier work
substance,measurement,setting,value
α-syn: Full-length non-acetylated α-syn expressed in E. coli,binding constant to holo-CaM relative to membranes containing anionic lipids,[1],comparable
same,binding affinity (two earlier studies),"CaM; ref [28], [29]",submicromolar range
same,Kd,"CaM; read-out: dissociation constant (later study), ref [30]",~10 µM
same,competition of CaM with membrane for α-syn binding,[2],CaM can compete with the membrane for α-syn binding
same,interaction with apo-CaM in earlier studies,apo-CaM,There is disagreement whether apo-CaM can interact with α-syn; also recorded: one report seeing interaction only in the presence of calcium-bound (holo-) CaM whereas the other observed little difference between the two forms
same,"affinity for negatively charged membranes, effect of N-terminal acetylation",[3],N-terminal acetylation increases its affinity for negatively charged membranes
